The source made the active and inactive calls. No cut-off for these calls is given here.
Key:
PANC-1 = assay: Antitumor activity against human PANC1 cells xenografted in BALB/c nude mouse assessed as inhibition of tumor growth at 150 mg/kg/day, po for 30 days relative to control; assay type: functional; settings: PANC-1, po, 720 h, read-out: TGI
Procedure, shortened: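 Female BALB/c nude mice, 6-8 weeks old, injected subcutaneously in the right flank with 5×10^6–1×10^7 PANC-1 cells. At 130-150 mm³, mice randomized into 4 groups (n = 6) and dosed orally once daily for 30 days against vehicle. Tumor volume followed over time. Inhibition rate assessed against control.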

[1] = target: T1, NAD-dependent protein deacylase sirtuin-6 (Homo sapiens, UniProt Q8N6T7); assay: Activation of N-terminal his-tagged human SIRT6 expressed in Escherichia coli M15 [pREP4] assessed as increase in deacetylation activity incubated for 2 hrs using Ac-RYQK(Ac)-AMC substrate by HPLC analysis
[2] = Tmax in Sprague-Dawley rat at 2 mg/kg, iv after 0.25 to 24 hrs by LC-MS/MS analysis; assay type: ADME, organism-based; settings: in vivo
Procedure, shortened: (§1)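 Male Sprague-Dawley rats, 6–8 weeks old, received a single dose of 10 mg/kg p.o. or 2 mg/kg i.v. The vehicle was 5% DMSO, 10% Solutol and 85% saline at pH 7. Blood was taken by cardiac puncture at 0.083–24 h (p.o.) or 0.25–24 h (i.v.), and plasma was measured by LC-MS/MS. Values are mean ± SD, n = 3.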

[3] = target: T1, NAD-dependent protein deacylase sirtuin-6; assay: […] in human PANC1 cells assessed as reduction in H3K56ac levels incubated for 72 hrs by Western blot analysis; assay type: cell-based; settings: PANC-1
Procedure, shortened: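 Cells incubated 72 h with various compound concentrations; whole-cell RIPA lysates with protease inhibitors, BCA-normalised, separated on 12% SDS-PAGE, transferred to PVDF, blocked in 5% milk or BSA. Probed 10 h at 4 °C with antibodies to SIRT6, acetyl-H3K9/K18/K56, total H3, Lin28b, Myc, IGF2BP3, β-actin; HRP secondary, chemiluminescent detection.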

SK-OV-3 = assay: Antiproliferative activity against human SKOV3 cells assessed as reduction in cell viability incubated for 72 hrs by MTT assay; assay type: functional, cell-based
[4] = AUC (0 to t) in Sprague-Dawley rat at 10 mg/kg, po after 0.083 to 24 hrs by LC-MS/MS analysis; assay type: ADME, organism-based; settings: in vivo
Procedure, shortened: (§2)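 Male Sprague-Dawley rats, 6-8 weeks old. Dosing solution of 10 (PO) or 2 (IV) mg/mL in 5% DMSO, 10% Solutol and 85% saline, pH 7. Blood taken by cardiac puncture at 0.083–24 h (PO) or 0.25–24 h (IV). Plasma levels measured by LC-MS/MS. Values are mean ± SD, n = 3.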

[5] = Tmax in Sprague-Dawley rat at 10 mg/kg, po after 0.083 to 24 hrs by LC-MS/MS analysis; assay type: ADME, organism-based; settings: in vivo; procedure, shortened: as §1
Homo sapiens = organism: Homo sapiens; assay: Antiproliferative activity against human OCUT-2C cells assessed as reduction in cell viability incubated for 72 hrs by MTT assay; assay type: functional, cell-based
[6] = target: NAD-dependent protein deacetylase sirtuin-1 (Homo sapiens, UniProt Q96EB6); assay: Inhibition of SIRT1 (unknown origin) by FDL assay
Procedure, shortened: (§3)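 Selectivity testing by FDL assay at concentrations up to 200 µM. SIRT1-2 assays run by an outside contract provider. Values reported as IC50.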

Histone deacetylase 3 = Histone deacetylase 3 (Homo sapiens, UniProt O15379); assay: Inhibition of HDAC3 (unknown origin) by FDL assay; procedure, shortened: as §3
MIA PaCa-2 [7] = assay: Inhibition of colony formation in human MIAPaCa2 cells incubated for 9 to 18 days by crystal violet staining based assay; assay type: functional, cell-based
Procedure, shortened: (§4)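 Cells are seeded per well at the line-specific density: BXPC-3 750, PANC-1 500, AsPC-1 2200, MIAPaCa-2 500. Compound at several concentrations is added after 24 h. Incubation runs 9–18 days (BXPC-3 18 days, PANC-1 14 days). Cells are then fixed with 4% paraformaldehyde and stained with crystal violet, and colonies of more than 50 cells are counted.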

NCI-H446 = assay: Antiproliferative activity against human NCI-H446 cells assessed as reduction in cell viability incubated for 72 hrs by MTT assay; assay type: functional, cell-based
[8] = target: T1, NAD-dependent protein deacylase sirtuin-6; assay: Activation of N-terminal his-tagged human SIRT6 expressed in Escherichia coli M15 [pREP4] assessed as increase in deacetylation activity incubated for 2 hrs using Ac-RYQK(Myr)-AMC substrate by FDL assay relative to control
Histone deacetylase 4 = Histone deacetylase 4 (Homo sapiens, UniProt P56524); assay: Inhibition of HDAC4 (unknown origin) by FDL assay; procedure, shortened: as §3
[9] = target: Protein deacetylase HDAC6 (Homo sapiens, UniProt Q9UBN7); assay: Inhibition of HDAC6 (unknown origin) by FDL assay; procedure, shortened: as §3
SW-620 = assay: Antiproliferative activity against human SW620 cells assessed as reduction in cell viability incubated for 72 hrs by MTT assay; assay type: functional, cell-based
HepG2 = assay: Antiproliferative activity against human HepG2 cells assessed as reduction in cell viability incubated for 72 hrs by MTT assay; assay type: functional, cell-based
BXPC-3 [10] = assay: Induction of cell cycle arrest in human BxPC3 cells assessed as increase in accumulation at G2 phase incubated for 48 hrs by propidium iodide staining based flow cytometry; assay type: functional
Procedure, shortened: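 PANC-1 and BXPC-3 cells in 6-well plates treated with a concentration series for 48 h. Stained with 50 µg/mL propidium iodide for 30 min in the dark. DNA content analysed by flow cytometry for cell-cycle phase distribution.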

MIA PaCa-2 [11] = assay: Antiproliferative activity against human MIAPaCa2 cells assessed as reduction in cell viability incubated for 72 hrs by MTT assay; assay type: functional, cell-based
Procedure, shortened: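 PDAC cells grown in DMEM or RPMI1640 with 10% FBS and penicillin/streptomycin at 37 °C, 5% CO2. Plated in triplicate, then treated with a concentration series for 72 h. Viability read by MTT. IC50 calculated from dose-response curves.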

[12] = target: T1, NAD-dependent protein deacylase sirtuin-6; assay: In-vivo activation of SIRT6 in BALB/c nude mouse xenografted with human PANC1 cells assessed as reduction in Lin28b expression at 150 mg/kg/day, po for 30 days by IHC analysis; assay type: functional, organism-based; settings: PANC-1
Procedure, shortened: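 Female BALB/c nude mice (6–8 weeks) bearing subcutaneous PANC-1 xenografts (5×10⁶–1×10⁷ cells, right flank), randomised at 130–150 mm³ tumours; oral dosing daily for 30 days versus vehicle (n=6). Tumour tissue stained by immunohistochemistry.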

ASPC1 = assay: Inhibition of colony formation in human AsPC1 cells incubated for 9 to 18 days by crystal violet staining based assay; assay type: functional, cell-based; procedure, shortened: as §4
[13] = Half life in Sprague-Dawley rat at 2 mg/kg, iv after 0.25 to 24 hrs by LC-MS/MS analysis; assay type: ADME, organism-based; settings: in vivo; procedure, shortened: as §2
BXPC-3 [14] = assay: Inhibition of colony formation in human BxPC3 cells incubated for 9 to 18 days by crystal violet staining based assay; assay type: functional, cell-based; procedure, shortened: as §4
[15] = AUC (0 to infinity) in Sprague-Dawley rat at 10 mg/kg, po after 0.083 to 24 hrs by LC-MS/MS analysis; assay type: ADME, organism-based; parameters: dose 10 mg/kg, time infinity, route oral; settings: in vivo; procedure, shortened: as §2

T1 sequence (Q8N6T7 whole entry): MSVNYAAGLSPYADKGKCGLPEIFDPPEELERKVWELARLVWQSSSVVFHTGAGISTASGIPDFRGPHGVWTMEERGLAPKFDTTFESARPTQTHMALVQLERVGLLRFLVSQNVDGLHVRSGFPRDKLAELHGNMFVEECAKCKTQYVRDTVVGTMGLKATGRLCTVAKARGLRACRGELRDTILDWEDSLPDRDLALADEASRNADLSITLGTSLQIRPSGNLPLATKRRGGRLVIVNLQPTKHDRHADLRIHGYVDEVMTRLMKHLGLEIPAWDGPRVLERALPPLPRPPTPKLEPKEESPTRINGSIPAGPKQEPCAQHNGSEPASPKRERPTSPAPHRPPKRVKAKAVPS
Chain of Histone deacetylase 4 (P56524 whole entry): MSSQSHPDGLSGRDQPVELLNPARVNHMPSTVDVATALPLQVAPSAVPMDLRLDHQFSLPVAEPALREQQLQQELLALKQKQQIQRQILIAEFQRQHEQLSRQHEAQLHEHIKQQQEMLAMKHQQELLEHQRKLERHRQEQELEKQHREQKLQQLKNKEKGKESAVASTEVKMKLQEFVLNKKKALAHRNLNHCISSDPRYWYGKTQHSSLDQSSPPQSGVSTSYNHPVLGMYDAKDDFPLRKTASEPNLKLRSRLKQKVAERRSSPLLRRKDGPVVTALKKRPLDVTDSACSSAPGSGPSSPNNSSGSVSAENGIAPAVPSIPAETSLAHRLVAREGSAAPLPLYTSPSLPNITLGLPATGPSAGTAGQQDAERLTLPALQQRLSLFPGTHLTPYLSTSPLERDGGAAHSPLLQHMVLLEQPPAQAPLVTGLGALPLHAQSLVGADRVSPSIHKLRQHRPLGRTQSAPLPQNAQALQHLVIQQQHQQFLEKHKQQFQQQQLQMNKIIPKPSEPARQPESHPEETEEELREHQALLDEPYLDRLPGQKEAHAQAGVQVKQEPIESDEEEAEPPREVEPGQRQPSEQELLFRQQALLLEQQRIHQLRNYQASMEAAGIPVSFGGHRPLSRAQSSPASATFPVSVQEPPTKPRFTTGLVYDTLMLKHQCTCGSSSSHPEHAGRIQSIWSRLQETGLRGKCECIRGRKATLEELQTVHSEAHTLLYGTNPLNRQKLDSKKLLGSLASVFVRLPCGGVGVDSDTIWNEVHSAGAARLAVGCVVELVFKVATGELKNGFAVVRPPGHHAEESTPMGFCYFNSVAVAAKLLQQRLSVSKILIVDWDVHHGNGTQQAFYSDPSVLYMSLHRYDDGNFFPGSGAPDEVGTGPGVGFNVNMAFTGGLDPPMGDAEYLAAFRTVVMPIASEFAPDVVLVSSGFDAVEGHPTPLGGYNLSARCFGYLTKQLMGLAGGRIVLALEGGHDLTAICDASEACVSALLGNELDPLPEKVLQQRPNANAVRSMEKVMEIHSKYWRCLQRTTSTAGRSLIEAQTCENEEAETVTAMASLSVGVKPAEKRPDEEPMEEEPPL
Chain of NAD-dependent protein deacetylase sirtuin-1 (Q96EB6 whole entry): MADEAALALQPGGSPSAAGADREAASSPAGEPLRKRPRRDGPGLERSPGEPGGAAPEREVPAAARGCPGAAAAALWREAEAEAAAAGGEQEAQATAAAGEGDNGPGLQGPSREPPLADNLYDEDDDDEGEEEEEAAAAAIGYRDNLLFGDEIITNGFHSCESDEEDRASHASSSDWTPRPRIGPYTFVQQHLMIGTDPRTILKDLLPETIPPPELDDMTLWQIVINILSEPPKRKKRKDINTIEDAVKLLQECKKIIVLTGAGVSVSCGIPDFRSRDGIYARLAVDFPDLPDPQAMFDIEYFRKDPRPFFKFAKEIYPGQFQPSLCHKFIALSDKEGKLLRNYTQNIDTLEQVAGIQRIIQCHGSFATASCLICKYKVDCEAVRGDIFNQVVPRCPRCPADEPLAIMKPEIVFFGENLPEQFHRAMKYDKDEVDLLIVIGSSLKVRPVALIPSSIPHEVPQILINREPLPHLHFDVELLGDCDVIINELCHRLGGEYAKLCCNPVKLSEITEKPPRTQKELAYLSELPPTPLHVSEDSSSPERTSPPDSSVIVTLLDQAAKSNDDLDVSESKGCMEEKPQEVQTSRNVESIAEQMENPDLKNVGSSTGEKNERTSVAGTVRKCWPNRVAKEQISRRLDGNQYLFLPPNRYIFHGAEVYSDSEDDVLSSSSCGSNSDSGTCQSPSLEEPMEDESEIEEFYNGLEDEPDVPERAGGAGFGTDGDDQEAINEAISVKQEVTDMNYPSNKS
Chain of Histone deacetylase 3 (O15379 whole entry): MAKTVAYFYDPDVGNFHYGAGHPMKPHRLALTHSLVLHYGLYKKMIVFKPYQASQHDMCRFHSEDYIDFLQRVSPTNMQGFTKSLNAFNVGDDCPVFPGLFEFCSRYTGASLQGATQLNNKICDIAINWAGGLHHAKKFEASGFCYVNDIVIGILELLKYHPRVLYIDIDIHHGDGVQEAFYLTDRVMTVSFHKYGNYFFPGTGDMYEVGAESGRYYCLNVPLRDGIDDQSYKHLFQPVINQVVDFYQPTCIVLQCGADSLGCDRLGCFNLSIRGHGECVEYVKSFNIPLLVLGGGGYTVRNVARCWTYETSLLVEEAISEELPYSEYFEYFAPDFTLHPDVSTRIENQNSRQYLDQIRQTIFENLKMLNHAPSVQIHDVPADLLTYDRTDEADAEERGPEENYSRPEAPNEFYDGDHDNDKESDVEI
Chain of Protein deacetylase HDAC6 (Q9UBN7 whole entry): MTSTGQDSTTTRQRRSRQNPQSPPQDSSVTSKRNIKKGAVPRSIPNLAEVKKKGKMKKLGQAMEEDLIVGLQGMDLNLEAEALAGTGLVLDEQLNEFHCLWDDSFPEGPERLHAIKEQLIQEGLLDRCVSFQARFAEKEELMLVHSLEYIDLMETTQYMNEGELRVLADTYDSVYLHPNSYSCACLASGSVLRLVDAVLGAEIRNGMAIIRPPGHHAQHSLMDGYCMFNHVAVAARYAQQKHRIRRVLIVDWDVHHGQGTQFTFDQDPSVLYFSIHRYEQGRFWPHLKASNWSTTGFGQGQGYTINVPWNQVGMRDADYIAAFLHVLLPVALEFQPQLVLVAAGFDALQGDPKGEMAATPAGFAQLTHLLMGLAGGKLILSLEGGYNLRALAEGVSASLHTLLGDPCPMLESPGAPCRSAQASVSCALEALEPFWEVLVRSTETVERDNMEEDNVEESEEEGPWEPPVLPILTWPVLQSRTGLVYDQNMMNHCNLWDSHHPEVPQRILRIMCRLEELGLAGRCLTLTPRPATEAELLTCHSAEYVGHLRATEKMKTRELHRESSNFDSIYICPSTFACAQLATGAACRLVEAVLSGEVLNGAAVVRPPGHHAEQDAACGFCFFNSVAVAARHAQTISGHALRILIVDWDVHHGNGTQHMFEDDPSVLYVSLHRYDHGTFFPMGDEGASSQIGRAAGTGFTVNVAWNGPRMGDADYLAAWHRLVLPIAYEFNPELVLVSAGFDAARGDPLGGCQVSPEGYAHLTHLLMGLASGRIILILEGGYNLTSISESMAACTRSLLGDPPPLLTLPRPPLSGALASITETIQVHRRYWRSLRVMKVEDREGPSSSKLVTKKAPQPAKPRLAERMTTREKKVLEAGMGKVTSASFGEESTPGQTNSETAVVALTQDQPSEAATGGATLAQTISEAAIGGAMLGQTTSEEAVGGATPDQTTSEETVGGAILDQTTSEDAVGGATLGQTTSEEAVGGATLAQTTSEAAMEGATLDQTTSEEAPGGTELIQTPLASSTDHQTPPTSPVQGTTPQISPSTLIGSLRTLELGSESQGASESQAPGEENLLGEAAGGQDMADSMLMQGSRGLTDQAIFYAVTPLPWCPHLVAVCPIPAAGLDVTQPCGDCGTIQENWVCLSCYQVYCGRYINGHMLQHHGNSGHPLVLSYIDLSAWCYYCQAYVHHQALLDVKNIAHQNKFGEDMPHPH

- Activity [1]: Active
- Tmax [2]: 4.8 min
- inhibition [3]: Dose-dependent effect
- AUCt [4]: 704.67 ng·mL·h
- Tmax [5]: 2 h
- IC50 [6]: 171 µM
- IC50 (Histone deacetylase 3): > 200 µM
- EC1.5 [8]: 0.49 µM
- EC50 [8]: 5.49 µM
- IC50 (Histone deacetylase 4): > 200 µM
- IC50 [9]: > 200 µM
- IC50 (MIA PaCa-2 [11]; MIA PaCa-2, 72 h): 7.1 µM
- Activity [12]: Active
- t1/2 [13]: 9.06 h
- AUC [15]: 755.57 ng·mL·h
Structure (SMILES): O=C(NC(c1ccccc1)c1ccccc1)c1cc(-c2cc3ccccc3o2)nc2ccccc12
- inhibition in vivo at 150 mg/kg/day (PANC-1): 90.2%
- Activity (SK-OV-3): Active
- Activity (Homo sapiens): Active
- inhibition (MIA PaCa-2 [7]): Dose-dependent effect
- Activity (NCI-H446): Active
- Activity (SW-620): Active
- Activity (HepG2): Active
- Activity (BXPC-3 [10]): Dose-dependent effect
- Activity (MIA PaCa-2 [11]): Dose-dependent effect
- inhibition (ASPC1): Dose-dependent effect
- inhibition (BXPC-3 [14]): Dose-dependent effect

— ChEMBL document CHEMBL4622973, “Discovery of Potent Small-Molecule SIRT6 Activators: Structure-Activity Relationship and Anti-Pancreatic Ductal Adenocarcinoma Activity” (J Med Chem, 2020)
